Blank lines part the entries; values can stand above or below the molecule they belong to. Active and inactive are the calls of the source. No cut-off for these calls is given here.
Experiments:
[1] = biological target: T1, Polyunsaturated fatty acid 5-lipoxygenase (Homo sapiens, UniProt P09917); assay: Inhibition of 5-LO in human neutrophils using arachidonic acid as substrate preincubated for 15 mins measured after 10 mins by HPLC analysis
T1 sequence (P09917 whole entry): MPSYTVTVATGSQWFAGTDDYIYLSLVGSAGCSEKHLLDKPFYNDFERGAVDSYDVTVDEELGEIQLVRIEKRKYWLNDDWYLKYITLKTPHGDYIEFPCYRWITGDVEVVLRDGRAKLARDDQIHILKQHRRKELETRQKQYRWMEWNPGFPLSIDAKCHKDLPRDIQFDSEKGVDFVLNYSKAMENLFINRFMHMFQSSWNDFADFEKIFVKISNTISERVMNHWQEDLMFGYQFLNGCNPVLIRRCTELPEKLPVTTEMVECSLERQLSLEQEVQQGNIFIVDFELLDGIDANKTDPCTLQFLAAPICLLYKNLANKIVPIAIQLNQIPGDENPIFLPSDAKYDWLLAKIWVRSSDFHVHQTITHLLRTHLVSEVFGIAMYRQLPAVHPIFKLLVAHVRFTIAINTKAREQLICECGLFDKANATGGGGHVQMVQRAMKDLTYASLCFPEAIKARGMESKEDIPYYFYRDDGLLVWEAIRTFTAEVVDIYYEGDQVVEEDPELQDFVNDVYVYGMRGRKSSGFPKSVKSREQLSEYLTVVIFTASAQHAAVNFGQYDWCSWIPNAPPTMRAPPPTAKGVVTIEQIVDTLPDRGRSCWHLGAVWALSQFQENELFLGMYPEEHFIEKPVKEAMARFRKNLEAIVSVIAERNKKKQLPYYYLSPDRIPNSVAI
Summary of the method: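 Fresh human neutrophils, 1 × 10⁷/mL in PBS pH 7.4 with 1 mM CaCl2 and 1 mg/mL glucose, preincubated 15 min at 37 °C. LTB4, its all-trans isomers and 5-H(P)ETE by HPLC.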

[2] = biological target: T2, Polyunsaturated fatty acid 5-lipoxygenase (Homo sapiens) (UniProt P09917); assay: Ratio of curcumin IC50 to compound IC50 for 5-LO-mediated 5,12-DiHETE formation in LPS-stimulated human monocytes preincubated for 15 mins before arachidonic acid substrate addition measured after 30 mins by UPLC-MS/MS analysis; assay type: cell-based
T2 sequence (whole entry): T1 sequence (P09917 whole entry)

[3] = biological target: T2, Polyunsaturated fatty acid 5-lipoxygenase (Homo sapiens); assay: Ratio of curcumin IC50 to compound IC50 for 5-LO-mediated 5-HETE formation in LPS-stimulated human monocytes preincubated for 15 mins before arachidonic acid substrate addition measured after 30 mins by UPLC-MS/MS analysis; assay type: cell-based
[4] = biological target: T3, Prostaglandin G/H synthase 1 (Homo sapiens, UniProt P23219); assay: Inhibition of COX1-mediated PGD2 formation in LPS-stimulated human monocytes preincubated for 15 mins before arachidonic acid substrate addition measured after 30 mins by UPLC-MS/MS analysis; assay type: cell-based
[5] = biological target: T4, Prostaglandin E synthase (Homo sapiens) (UniProt O14684); assay: Inhibition of mPGES1-mediated PGE2 production in microsomes of IL-1beta stimulated human A549 cells assessed as residual activity preincubated at 10 uM for 15 mins by RP-HPLC analysis relative to control; assay type: cell-based
T4 sequence (whole entry): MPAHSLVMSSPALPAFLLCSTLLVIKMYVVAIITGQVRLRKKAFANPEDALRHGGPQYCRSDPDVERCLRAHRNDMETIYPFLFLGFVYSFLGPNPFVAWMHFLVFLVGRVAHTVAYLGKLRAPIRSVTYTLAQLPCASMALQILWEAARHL
Summary of the method: (§1)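 mPGES-1 source: microsomes of A549 cells treated 48 h with IL-1β 2 ng/mL, at 25−50 μg protein/mL in 0.1 M potassium phosphate pH 7.4 with 2.5 mM glutathione. Compound preincubation 15 min at 4 °C; PGH2 (20 μM final) for 1 min; FeCl2/citric acid stop with 11β-PGE2 internal standard. PGE2 by RP-HPLC.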

[6] = biological target: T3, Prostaglandin G/H synthase 1; assay: Inhibition of COX1-mediated PGF2alpha formation in LPS-stimulated human monocytes preincubated for 15 mins before arachidonic acid substrate addition measured after 30 mins by UPLC-MS/MS analysis; assay type: cell-based
PBMC = assay: Cytotoxicity against human PBMCs assessed as cell viability after 24 hrs by MTT assay; assay type: cell-based
Summary of the method: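 Human PBMC (2 × 10⁵/well), 24 h exposure. MTT then 4 h at 37 °C in darkness. Formazan solubilized with 10% SDS in 20 mM HCl; absorbance 550 nm. Viability relative to untreated cells; IC50 derived.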

[7] = system: Radical scavenging activity; assay: Antioxidant activity assessed as DPPH free radical scavenging activity at 10 uM after 30 mins […] by spectrophotometric analysis; assay type: functional
[8] = biological target: T4, Prostaglandin E synthase (Homo sapiens); assay: (§2) Inhibition of mPGES1-mediated PGE2 formation in LPS-stimulated human monocytes preincubated for 15 mins before arachidonic acid substrate addition measured after 30 mins by UPLC-MS/MS analysis; assay type: cell-based
Summary of the method: (§3)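 Fresh human monocytes (adherence-isolated, >85% CD14+; 5 × 10⁶/well) primed with LPS 1 μg/mL for 24 h. Washed, 15 min preincubation, then 2.5 μM A23187 plus 20 μM arachidonic acid for 30 min. Eicosanoids extracted and measured by UPLC-MS/MS, normalized to PGB1 as relative intensities. Two to three independent experiments.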

[9] = biological target: T2, Polyunsaturated fatty acid 5-lipoxygenase (Homo sapiens); assay: Ratio of curcumin IC50 to compound IC50 for 5-LO-mediated LTB4 formation in LPS-stimulated human monocytes preincubated for 15 mins before arachidonic acid substrate addition measured after 30 mins by UPLC-MS/MS analysis; assay type: cell-based
[10] = biological target: T5, Prostaglandin G/H synthase 1 (Ovis aries) (UniProt P05979); assay: Inhibition of purified ovine COX-1 assessed as residual activity by measuring formation of 12-HHT from arachidonic acid preincubated at 10 uM for 5 mins before substrate addition measured after 5 mins by HPLC analysis relative to control; values are per cent of control
T5 sequence (whole entry): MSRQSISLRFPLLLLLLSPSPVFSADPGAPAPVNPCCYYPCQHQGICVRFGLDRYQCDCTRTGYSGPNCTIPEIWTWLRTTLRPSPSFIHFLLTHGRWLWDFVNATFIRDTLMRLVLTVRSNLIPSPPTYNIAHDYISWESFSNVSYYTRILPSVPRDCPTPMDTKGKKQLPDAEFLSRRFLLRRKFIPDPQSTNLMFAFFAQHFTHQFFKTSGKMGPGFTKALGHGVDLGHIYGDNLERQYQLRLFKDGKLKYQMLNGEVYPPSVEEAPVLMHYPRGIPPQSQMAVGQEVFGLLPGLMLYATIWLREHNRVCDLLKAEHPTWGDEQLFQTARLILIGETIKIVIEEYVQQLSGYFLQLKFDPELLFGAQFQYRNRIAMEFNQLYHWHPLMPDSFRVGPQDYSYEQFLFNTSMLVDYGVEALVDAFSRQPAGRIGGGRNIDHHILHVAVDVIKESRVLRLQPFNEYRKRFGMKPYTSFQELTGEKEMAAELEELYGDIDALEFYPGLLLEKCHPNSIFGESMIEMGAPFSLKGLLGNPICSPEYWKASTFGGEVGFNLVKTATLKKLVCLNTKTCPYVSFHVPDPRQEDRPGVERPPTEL

Prostaglandin E synthase [11] = biological target: T6, Prostaglandin E synthase (Homo sapiens, UniProt O14684); assay: Inhibition of mPGES1-mediated PGE2 production in microsomes of IL-1beta stimulated human A549 cells preincubated for 15 mins by RP-HPLC analysis; assay type: cell-based; summary of the method: as §1
T6 sequence (O14684 whole entry): T4 sequence (whole entry)

Prostaglandin E synthase [12] = biological target: T6, Prostaglandin E synthase; assay: as §2; assay type: cell-based; summary of the method: as §3

T3 sequence (P23219 whole entry): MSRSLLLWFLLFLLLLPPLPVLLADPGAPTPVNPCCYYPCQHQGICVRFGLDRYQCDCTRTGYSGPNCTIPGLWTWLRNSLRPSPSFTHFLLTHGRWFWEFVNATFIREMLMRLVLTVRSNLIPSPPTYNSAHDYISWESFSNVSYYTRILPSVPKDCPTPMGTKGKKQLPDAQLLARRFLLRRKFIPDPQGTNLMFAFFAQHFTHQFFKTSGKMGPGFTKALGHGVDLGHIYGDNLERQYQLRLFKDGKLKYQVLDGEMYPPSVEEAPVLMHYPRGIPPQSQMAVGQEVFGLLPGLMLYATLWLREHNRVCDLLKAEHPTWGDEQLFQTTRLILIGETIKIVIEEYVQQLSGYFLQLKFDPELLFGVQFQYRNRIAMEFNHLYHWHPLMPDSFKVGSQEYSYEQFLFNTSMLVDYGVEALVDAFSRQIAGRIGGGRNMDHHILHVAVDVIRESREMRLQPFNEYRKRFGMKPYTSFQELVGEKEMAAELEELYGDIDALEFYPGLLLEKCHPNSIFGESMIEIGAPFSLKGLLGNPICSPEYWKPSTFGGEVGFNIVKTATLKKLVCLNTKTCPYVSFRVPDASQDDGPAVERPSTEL

Structure (SMILES): COc1cc(/C=C/c2cc(-c3ccc(O)c(OC)c3)[nH]n2)ccc1O
- IC50 [1]: 1.9 µM
- Ratio IC50 [2]: 2
- Ratio IC50 [3]: 2
- inhibition [4]: Active
- Activity [5]: 62.2%
- inhibition [6]: Active
- IC50 (PBMC): > 50 µM
- Activity [7]: 70.3%
- inhibition [8]: Active
- Ratio IC50 [9]: 2

Structure (SMILES): COc1cc(/C=C/C(=O)CC(=O)/C=C/c2cc(CC=C(C)C)c(O)c(OC)c2)cc(CC=C(C)C)c1O
- residual activity [10]: 80.2%
- Activity [5]: 59.6%
- IC50 (PBMC): > 50 µM
- Activity [7]: 57.9%

Structure (SMILES): COc1cc(/C=C/c2cc(/C=C/c3ccc(O)c(OC)c3)[nH]n2)ccc1O [CURCUMIN PYRAZOLE]
- IC50 [1]: 0.7 µM
- Ratio IC50 [2]: 2
- Ratio IC50 [3]: 2
- inhibition [4]: Active
- Activity [5]: 54.8%
- inhibition [6]: Active
- IC50 (PBMC): > 50 µM
- Activity [7]: 59.6%
- inhibition [8]: Active
- Ratio IC50 [9]: 2

Structure (SMILES): COc1cc(/C=C/C(=O)/C=C/c2cc(CC=C(C)C)c(O)c(OC)c2)cc(CC=C(C)C)c1O
- IC50 [1]: 1.7 µM
- Ratio IC50 [2]: 2
- residual activity [10]: 78.7%
- Ratio IC50 [3]: 2
- IC50 (PBMC): > 50 µM
- IC50 (Prostaglandin E synthase [11]; read-out: IC50): 1.5 µM
- Activity [7]: 75.8%
- Ratio IC50 [9]: 2

Structure (SMILES): COc1cc(/C=C/c2cc(/C=C/c3cc(CC=C(C)C)c(O)c(OC)c3)[nH]n2)cc(CC=C(C)C)c1O
- IC50 [1]: 0.8 µM
- IC50 [4]: > 10 µM
- Activity [5]: 68%
- IC50 [6]: > 10 µM
- IC50 (PBMC): > 50 µM
- Activity [7]: 57.3%
- IC50 (Prostaglandin E synthase [12]): > 10 µM

Structure (SMILES): COc1cc(CCC(=O)CC(=O)CCc2ccc(O)c(OC)c2)ccc1O [TETRAHYDROCURCUMIN]
- IC50 (PBMC): > 50 µM
- IC50 (Prostaglandin E synthase [11]; a549): Not Active
- Activity [7]: 62.2%

The next lines start with results.

- IC50 [1]: 5.2 µM
- IC50 (Prostaglandin E synthase [11]; a549): Not Active
Structure (SMILES): COc1cc(/C=C/C(=O)/C=C/c2ccc(O)c(OC)c2)ccc1O
- IC50 (PBMC): 34.7 µM
- Activity [7]: 80.7%

- inhibition [4]: Active
- inhibition [6]: Active
- IC50 (Prostaglandin E synthase [11]; read-out: IC50): 0.6 µM
- IC50 (Prostaglandin E synthase [12]): 1.2 µM
Structure (SMILES): COc1cc(/C=C/C(=O)CC(=O)/C=C/c2ccc(O)c(OC)c2)ccc1O [CURCUMIN]
- IC50 (PBMC): 34.8 µM
- Activity [7]: 63.9%

- IC50 [1]: 9.9 µM
- Activity [5]: 72.6%
Structure (SMILES): COc1cc(/C=C/C(=O)CC(=O)c2ccc(O)c(OC)c2)ccc1O
- IC50 (PBMC): > 50 µM
- Activity [7]: 80.2%

— ChEMBL document CHEMBL3286393 (J Med Chem, 2014)
